Data from publication PMC4145632 (ACS Chemical Biology, 2014).

Tests used:
PA-1 cells = test: p53 level Western blot in PA-1 cells; format: cell-based, human; settings: PA-1, Western blot of remaining cells after treatment
Procedure, shortened: (§1)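 PA-1 and PA-1/HPV16 E6 cells treated with test compound at the same concentrations used for the resazurin viability test. Remaining cells washed, lysed in RIPA buffer with protease inhibitors and protein normalised by BCA. Lysates resolved by SDS-PAGE, transferred to PVDF and immunoblotted for p53.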

E6–E6AP interaction = E6–E6AP interaction (Human papillomavirus type 16, UniProt P03126); test: ELISA-based E6–E6AP association assay; format: binding, HPV16; settings: E6M-GST / MBP-E6AP association
Sequence of E6–E6AP interaction (P03126 whole entry): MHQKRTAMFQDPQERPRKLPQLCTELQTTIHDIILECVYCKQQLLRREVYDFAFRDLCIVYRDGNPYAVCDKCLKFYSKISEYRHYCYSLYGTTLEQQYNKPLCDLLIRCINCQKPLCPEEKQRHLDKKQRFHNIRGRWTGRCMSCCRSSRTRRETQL
Sequence of E6–E6AP interaction (Q05086 363-440, further chain): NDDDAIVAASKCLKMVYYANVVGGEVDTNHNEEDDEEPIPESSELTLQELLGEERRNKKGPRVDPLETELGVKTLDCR

HCT116 cells [1] = test: MTS cytotoxicity assay in HCT116 cells; format: cell-based, human; settings: HCT116, 48 h, all concentrations tested 1.6–25 μM
SiHa cells = test: Cell proliferation in SiHa cells; format: cell-based, human; settings: data not shown
E6M = test: Fluorescent E6 thermal stability assay; format: binding, HPV16; settings: E6M melting curve 20-80 °C, 4 µM E6M, 10 µM compound
Procedure, shortened: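 Full-length untagged E6M: bacterially expressed 6xHis-SUMO fusion, SUMO-protease cleaved, SUMO removed on Ni-NTA. E6M mixed in buffer with SYPRO orange and test compound in DMSO, or DMSO control. Controls: protein only, compound only. Heated 20–80 °C in a real-time PCR instrument; fluorescence at 580 nm (dye bound to protein) read against temperature. Run in replicate.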

SiHa (HPV16 integrated) = test: p53 level Western blot in SiHa cells; format: cell-based, human; settings: 48 h, compound 1–10 μM
Procedure, shortened: (§2)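 Cells plated, then dosed next day with increasing concentrations of test compound in DMSO, or DMSO control, for 48 h. HCT116 (colon, wild-type p53) got the same concentrations as SiHa/HeLa. Cells washed twice, lysed in RIPA buffer with protease inhibitors, and protein normalised by BCA. Lysates run on SDS-PAGE, transferred to PVDF and probed with anti-p53 antibody.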

PA-1/E6 cells [2] = test: Resazurin cell viability, PA-1/E6 cells; format: cell-based, human; settings: PA-1/E6, 24 h
Procedure, shortened: (§3)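 Cells plated on day 1; test compound in DMSO, or DMSO, added on day 2. Puromycin as control. Flavonoid compounds and puromycin incubated 24 h. Resazurin then added to 5 μM final for 1 h; resorufin fluorescence read at 590 nm as a surrogate for viability. Cells: HCT116, parental PA-1 (human ovarian teratocarcinoma) or PA-1 stably transfected with HPV16 E6.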

[3] = Resazurin cell viability, PA-1/E6 cells; format: cell-based, human; settings: human, PA-1/E6 cells (PA-1 cells stably transfected with E6)
Procedure, shortened: as §3

PA-1/E6 cells [4] = test: p53 level Western blot in PA-1/E6 cells; format: cell-based, human; settings: PA-1/E6, Western blot of remaining cells after treatment
Procedure, shortened: as §1

HCT116 cells [5] = test: p53 level Western blot in HCT116 cells; format: cell-based, human
Procedure, shortened: as §2

HeLa (HPV18 integrated) = test: p53 level Western blot in HeLa cells; format: cell-based, human; settings: 48 h, compound 1–10 μM
Procedure, shortened: as §2

HeLa cells = test: Cell proliferation in HeLa cells; format: cell-based, human; settings: data not shown
PA-1 parental cells = test: Resazurin cell viability, PA-1 parental cells; format: cell-based, human; settings: 24 h
Procedure, shortened: as §3

HCT116 cells [6] = test: Resazurin cell viability, HCT116 cells; format: cell-based, human; settings: HCT116, 24 h
Procedure, shortened: as §3

HPV-positive cell lines [7] = settings: cited from earlier work
HPV-positive cell lines [8] = settings: HPV-positive cell lines ref 33; cited from earlier work
[9] = HCT116, same concentrations as viability test (Figure 6B)

SMILES: O=c1c(O)c(-c2ccc(O)c(O)c2)oc2c(O)c(O)cc(O)c12 [Gossypetin]
- p53 levels (PA-1 cells): unchanged
- ELISA IC50 (stated in words) (E6–E6AP interaction): sub-micromolar
- Toxicity (MTS) (HCT116 cells [1]): not toxic
- Inhibition of cell proliferation (SiHa cells): did not observe an inhibition of cell proliferation
- Thermal Stability (E6M): stabilizes E6M
- p53 levels (SiHa (HPV16 integrated)): significant increase in p53 levels
- Cell viability (resazurin) (PA-1/E6 cells [2]): sensitive
- viability at 24 h [3]: > 50%
- p53 levels (PA-1/E6 cells [4]): concentration dependent increase
- p53 levels (HCT116 cells [5]; [9]): unchanged
- p53 levels (HeLa (HPV18 integrated)): significant increase in p53 levels
- Inhibition of cell proliferation (HeLa cells): did not observe an inhibition of cell proliferation

SMILES: COc1ccc(C[C@H](N)C(=O)N[C@H]2[C@@H](O)[C@H](n3cnc4c(N(C)C)ncnc43)O[C@@H]2CO)cc1 [Puromycin, reference compound]
- Cell viability (resazurin) (PA-1/E6 cells [2]): equally cytotoxic
- Cell viability (resazurin) (PA-1 parental cells): equally cytotoxic
- Cell viability (resazurin) (HCT116 cells [6]): equally cytotoxic

SMILES: O=c1cc(-c2ccccc2)oc2cc(O)c(O)c(O)c12 [baicalein]
- p53 levels (PA-1 cells): unchanged
- ELISA IC50 (stated in words) (E6–E6AP interaction): sub-micromolar
- Inhibition of cell proliferation (SiHa cells): did not observe an inhibition of cell proliferation
- Cell viability (resazurin) (PA-1/E6 cells [2]): sensitive
- viability at 24 h [3]: > 50%
- p53 levels (PA-1/E6 cells [4]): concentration dependent increase
- p53 levels (HCT116 cells [5]; [9]): unchanged
- Inhibition of cell proliferation (HeLa cells): did not observe an inhibition of cell proliferation

SMILES: CC[n+]1c(-c2ccccc2)c2cc(N)ccc2c2ccc(N)cc21 [ethidium bromide, Ethidium bromide, reference compound]
- p53 levels (HCT116 cells [5]; HCT116 (HPV-negative, wild-type p53), 48 h, Western blot): effectively stabilized p53

SMILES: O=c1cc(-c2ccc(O)c(O)c2)oc2cc(O)cc(O)c12 [luteolin]
- Viability of HPV-positive cell lines (HPV-positive cell lines [7]): decreased viability
- p53 and p21Cip1/Waf1 protein (HPV-positive cell lines [8]): increase in p53 and p21^Cip1/Waf1 protein
